{"source": "ChEMBL document CHEMBL4613298", "about": "“GPBAR1 Activation by C6-Substituted Hyodeoxycholane Analogues Protect against Colitis” (ACS Med Chem Lett, 2020)", "key": {"[1]": {"target": "T1, Bile acid receptor (Homo sapiens) (UniProt Q96RI1)", "T1 sequence (whole entry)": "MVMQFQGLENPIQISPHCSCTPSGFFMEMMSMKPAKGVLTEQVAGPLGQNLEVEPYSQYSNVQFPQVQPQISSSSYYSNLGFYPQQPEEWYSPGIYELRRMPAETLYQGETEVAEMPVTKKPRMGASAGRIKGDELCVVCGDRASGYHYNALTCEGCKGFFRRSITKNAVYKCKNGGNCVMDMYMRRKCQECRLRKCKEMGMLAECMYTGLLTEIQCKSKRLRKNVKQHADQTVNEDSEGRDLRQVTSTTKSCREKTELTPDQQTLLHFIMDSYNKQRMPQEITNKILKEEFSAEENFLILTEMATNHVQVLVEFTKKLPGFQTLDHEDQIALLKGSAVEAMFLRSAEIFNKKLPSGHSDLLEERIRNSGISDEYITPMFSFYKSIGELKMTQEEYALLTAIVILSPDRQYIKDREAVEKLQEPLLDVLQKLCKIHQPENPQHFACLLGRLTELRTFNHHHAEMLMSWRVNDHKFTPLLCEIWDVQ", "test": "Transactivation of FXR (unknown origin) expressed in HepG2 cells co-expressing pSG5RXR/pGL4.70 assessed as maximum receptor activation at 10 uM after 18 hrs by IR1 driven dual renilla-luciferase reporter gene assay relative to relative to CDCA", "assay_type": "cell-based", "method_in_brief": "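FXR reporter assay in HepG2 cells transfected with FXR and an IR1-driven luciferase reporter, compound at 10 μM. Efficacy is maximal IR1 transactivation relative to CDCA (10 μM). One experiment, triplicate.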"}, "[2]": {"target": "T2, G-protein coupled bile acid receptor 1 (Homo sapiens) (UniProt Q8TDU6)", "T2 sequence (whole entry)": "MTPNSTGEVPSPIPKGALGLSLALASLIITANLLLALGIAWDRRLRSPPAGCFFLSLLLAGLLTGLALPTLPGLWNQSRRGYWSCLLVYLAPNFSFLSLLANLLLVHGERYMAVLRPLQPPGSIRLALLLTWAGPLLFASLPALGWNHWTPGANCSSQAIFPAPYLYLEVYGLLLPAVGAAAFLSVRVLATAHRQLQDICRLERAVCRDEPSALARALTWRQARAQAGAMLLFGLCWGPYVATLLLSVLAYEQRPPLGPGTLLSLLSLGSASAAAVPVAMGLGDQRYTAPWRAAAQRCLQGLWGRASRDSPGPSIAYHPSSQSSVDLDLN", "test": "Agonist activity at GPBAR1 receptor in human THP1 cells assessed as reduction in LPS-induced IL-6 expression at 10 uM after 18 hrs by RT-PCR analysis", "assay_type": "cell-based", "settings": "THP-1", "method_in_brief": "(§1)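 THP1 monocytic/macrophage cells primed with LPS, then coincubated with or without test agent at 10 μM; expression of cytokine genes (IL-1β, IL-6, TNF-α, IL-10) measured.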"}, "Homo sapiens": {"species_on_record": "Homo sapiens", "test": "Selectivity index, ratio of transactivation of human GPBAR1 receptor expressed in HEK293T cells assessed as maximum receptor activation at 10 uM to transactivation of human FXR (unknown origin) expressed in HepG2 cells co-expressing pSG5RXR/pGL4.70 assessed as maximum receptor activation at 10 uM", "assay_type": "cell-based", "method_in_brief": "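Ratio of percent activity at GPBAR1 (HEK-293T, CRE-luciferase, 10 μM, vs TLCA 10 μM) to percent activity at FXR (HepG2, IR1-luciferase, 10 μM, vs CDCA 10 μM). Both taken from the same triplicate experiment.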"}, "[3]": {"test": "Aqueous solubility of compound in pH 7.4 PBS/MeOH at 10 mM after 24 hrs by LC-MS analysis", "assay_type": "physicochemical", "settings": "buffer, pH 7.4, 24 h, 10000 µM"}, "[4]": {"target": "T2, G-protein coupled bile acid receptor 1 (Homo sapiens)", "test": "Agonist activity at GPBAR1 receptor in human THP1 cells assessed as reduction in LPS-induced IL-1beta expression at 10 uM after 18 hrs by RT-PCR analysis", "assay_type": "cell-based", "settings": "THP-1", "method_in_brief": "as §1"}, "[5]": {"target": "T2, G-protein coupled bile acid receptor 1 (Homo sapiens)", "test": "Transactivation of human GPBAR1 receptor expressed in HEK293T cells assessed as maximum receptor activation at 10 uM after 18 hrs by cAMP response element driven renilla-luciferase dual reporter gene assay relative to TLCA", "assay_type": "functional, cell-based", "settings": "HEK-293T", "method_in_brief": "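HEK-293T cells transfected with GPBAR1 and a CRE-driven luciferase reporter, exposed to compound at 10 μM. Efficacy is maximal CRE transactivation as percent of that caused by TLCA (10 μM). One experiment, triplicate.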"}, "[6]": {"target": "T2, G-protein coupled bile acid receptor 1 (Homo sapiens)", "test": "Agonist activity at GPBAR1 receptor in human THP1 cells assessed as reduction in LPS-induced TNFalpha expression at 10 uM after 18 hrs by RT-PCR analysis", "assay_type": "cell-based", "settings": "THP-1", "method_in_brief": "as §1"}, "[7]": {"target": "T1, Bile acid receptor (Homo sapiens)", "test": "Agonist activity at GST-tagged FXR-LBD (unknown origin) assessed as biotinylated SRC-1 recruitment at 10 uM after 30 mins by Alpha Screen assay"}, "[8]": {"target": "T2, G-protein coupled bile acid receptor 1 (Homo sapiens)", "test": "Transactivation of human GPBAR1 receptor expressed in HEK293T cells at 10 to 50 uM after 18 hrs by cAMP response element driven renilla-luciferase dual reporter gene assay", "assay_type": "functional, cell-based", "settings": "HEK-293T"}, "[9]": {"target": "T3, G-protein coupled bile acid receptor 1 (Homo sapiens, UniProt Q8TDU6)", "T3 sequence (Q8TDU6 whole entry)": "T2 sequence (whole entry)", "test": "Agonist activity at human GPBAR1 receptor expressed in HEK293T cells after 18 hrs by cAMP response element driven renilla-luciferase dual reporter gene assay", "assay_type": "functional, cell-based, HEK-293T", "method_in_brief": "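GPBAR1 transactivation in transfected HEK-293T cells carrying a CRE-luciferase reporter; potency expressed as EC50. Data from one experiment run in triplicate.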"}}, "note": "The source made the active and inactive calls. The rule behind the calls is not given here.", "data": [{"smiles": "C[C@H](CC#N)[C@H]1CC[C@H]2[C@@H]3C[C@@](C)(O)[C@@H]4C[C@H](O)CC[C@]4(C)[C@H]3CC[C@]12C", "values": [{"measurement": "max activation", "setting": "[1]", "result": 5.5, "unit": "%"}, {"measurement": "Activity", "setting": "[2]", "result": "Active"}, {"measurement": "Selectivity Index", "setting": "Homo sapiens", "result": 15.1}, {"measurement": "solubility", "setting": "[3]", "result": "Soluble"}, {"measurement": "Activity", "setting": "[4]", "result": "Active"}, {"measurement": "max activation", "setting": "[5]", "result": 83.4, "unit": "%"}]}, {"smiles": "CC[C@@]1(O)C[C@H]2[C@@H]3CC[C@H]([C@H](C)CC#N)[C@@]3(C)CC[C@@H]2[C@@]2(C)CC[C@@H](O)C[C@@H]12", "values": [{"measurement": "Activity", "setting": "[6]", "result": "Active"}, {"measurement": "max activation", "setting": "[1]", "result": 6.6, "unit": "%"}, {"measurement": "Activity", "setting": "[2]", "result": "Active"}, {"measurement": "Selectivity Index", "setting": "Homo sapiens", "result": 9.9}, {"measurement": "solubility", "setting": "[3]", "result": "Soluble"}, {"measurement": "Activity", "setting": "[4]", "result": "Active"}, {"measurement": "max activation", "setting": "[5]", "result": 65.9, "unit": "%"}]}, {"smiles": "C=CC[C@@]1(O)C[C@@H]2[C@H](CC[C@]3(C)[C@@H]([C@H](C)CC#N)CC[C@@H]23)[C@@]2(C)CC[C@@H](O)C[C@H]12", "values": [{"measurement": "Activity", "setting": "[7]", "result": "inactive"}, {"measurement": "Activity", "setting": "[8]", "result": "inactive"}]}, {"smiles": "C[C@H](CC#N)[C@H]1CC[C@H]2[C@@H]3C[C@](C)(O)[C@@H]4C[C@H](O)CC[C@]4(C)[C@H]3CC[C@]12C", "values": [{"measurement": "Activity", "setting": "[6]", "result": "Active"}, {"measurement": "max activation", "setting": "[1]", "result": 6.4, "unit": "%"}, {"measurement": "Activity", "setting": "[2]", "result": "Active"}, {"measurement": "Selectivity Index", "setting": "Homo sapiens", "result": 14.9}, {"measurement": "solubility", "setting": "[3]", "result": "Soluble"}, {"measurement": "Activity", "setting": "[4]", "result": "Active"}, {"measurement": "max activation", "setting": "[5]", "result": 95.4, "unit": "%"}]}, {"smiles": "C[C@H](CC#N)[C@H]1CC[C@H]2[C@@H]3C[C@@](C)(O)[C@H]4C[C@H](O)CC[C@]4(C)[C@H]3CC[C@]12C", "values": [{"measurement": "Activity", "setting": "[7]", "result": "inactive"}, {"measurement": "Activity", "setting": "[8]", "result": "inactive"}]}, {"smiles": "CC[C@@]1(O)C[C@@H]2[C@H](CC[C@]3(C)[C@@H]([C@H](C)CC#N)CC[C@@H]23)[C@@]2(C)CC[C@@H](O)C[C@H]12", "values": [{"measurement": "Activity", "setting": "[7]", "result": "inactive"}, {"measurement": "Activity", "setting": "[8]", "result": "inactive"}]}, {"smiles": "CCC[C@@]1(O)C[C@@H]2[C@H](CC[C@]3(C)[C@@H]([C@H](C)CC#N)CC[C@@H]23)[C@@]2(C)CC[C@@H](O)C[C@H]12", "values": [{"measurement": "Activity", "setting": "[7]", "result": "inactive"}, {"measurement": "Activity", "setting": "[8]", "result": "inactive"}]}, {"smiles": "C=C[C@]1(O)C[C@@H]2[C@H](CC[C@]3(C)[C@@H]([C@H](C)CC#N)CC[C@@H]23)[C@@]2(C)CC[C@@H](O)C[C@H]21", "values": [{"measurement": "max activation", "setting": "[1]", "result": 2.2, "unit": "%"}, {"measurement": "Selectivity Index", "setting": "Homo sapiens", "result": 28.4}, {"measurement": "max activation", "setting": "[5]", "result": 62.5, "unit": "%"}]}, {"smiles": "C[C@H](CC#N)[C@H]1CC[C@H]2[C@@H]3C[C@@](O)(c4ccccc4)[C@@H]4C[C@H](O)CC[C@]4(C)[C@H]3CC[C@]12C", "values": [{"measurement": "max activation", "setting": "[1]", "result": 18.2, "unit": "%"}, {"measurement": "Selectivity Index", "setting": "Homo sapiens", "result": 2.13}, {"measurement": "max activation", "setting": "[5]", "result": 38.8, "unit": "%"}]}, {"smiles": "CC(C)[C@]1(O)C[C@@H]2[C@H](CC[C@]3(C)[C@@H]([C@H](C)CC#N)CC[C@@H]23)[C@@]2(C)CC[C@@H](O)C[C@H]21", "values": [{"measurement": "max activation", "setting": "[1]", "result": 4.3, "unit": "%"}, {"measurement": "Selectivity Index", "setting": "Homo sapiens", "result": 5.16}, {"measurement": "max activation", "setting": "[5]", "result": 22.2, "unit": "%"}]}, {"smiles": "C[C@H](CC#N)[C@H]1CC[C@H]2[C@@H]3C[C@H](O)[C@@H]4C[C@H](O)CC[C@]4(C)[C@H]3CC[C@]12C", "values": [{"measurement": "max activation", "setting": "[1]", "result": 3.5, "unit": "%"}, {"measurement": "EC50", "setting": "[9]", "result": 2.65, "unit": "µM"}, {"measurement": "Selectivity Index", "setting": "Homo sapiens", "result": 33.9}, {"measurement": "max activation", "setting": "[5]", "result": 119, "unit": "%"}]}, {"smiles": "C=CCCC[C@]1(O)C[C@H]2[C@@H]3CC[C@H]([C@H](C)CC#N)[C@@]3(C)CC[C@@H]2[C@@]2(C)CC[C@@H](O)C[C@@H]12", "values": [{"measurement": "max activation", "setting": "[1]", "result": 1.6, "unit": "%"}, {"measurement": "Activity", "setting": "[2]", "result": "Active"}, {"measurement": "Selectivity Index", "setting": "Homo sapiens", "result": 56.3}, {"measurement": "solubility", "setting": "[3]", "result": "Soluble"}, {"measurement": "Activity", "setting": "[4]", "result": "Active"}, {"measurement": "max activation", "setting": "[5]", "result": 90.1, "unit": "%"}]}, {"smiles": "C[C@H](CC#N)[C@H]1CC[C@H]2[C@@H]3C[C@](O)(Cc4ccccc4)[C@@H]4C[C@H](O)CC[C@]4(C)[C@H]3CC[C@]12C", "values": [{"measurement": "max activation", "setting": "[1]", "result": 4.4, "unit": "%"}, {"measurement": "Selectivity Index", "setting": "Homo sapiens", "result": 1.88}, {"measurement": "max activation", "setting": "[5]", "result": 8.3, "unit": "%"}]}, {"smiles": "C=CC[C@@]1(O)C[C@H]2[C@@H]3CC[C@H]([C@H](C)CC#N)[C@@]3(C)CC[C@@H]2[C@@]2(C)CC[C@@H](O)C[C@@H]12", "values": [{"measurement": "max activation", "setting": "[1]", "result": 4.1, "unit": "%"}, {"measurement": "EC50", "setting": "[9]", "result": 0.1, "unit": "µM"}, {"measurement": "Selectivity Index", "setting": "Homo sapiens", "result": 15.2}, {"measurement": "max activation", "setting": "[5]", "result": 62.5, "unit": "%"}]}, {"smiles": "CCC[C@]1(O)C[C@H]2[C@@H]3CC[C@H]([C@H](C)CC#N)[C@@]3(C)CC[C@@H]2[C@@]2(C)CC[C@@H](O)C[C@@H]12", "values": [{"measurement": "max activation", "setting": "[1]", "result": 3.1, "unit": "%"}, {"measurement": "Selectivity Index", "setting": "Homo sapiens", "result": 21.6}, {"measurement": "max activation", "setting": "[5]", "result": 67.1, "unit": "%"}]}]}
